One compound from publication PMC8015125 (ACS Omega, 2021) can be followed below.

For test [1], the system named is PC3 cell line. Nature of the test: MTT assay on PC3. In kind it is cell-based, human. As to conditions: 24 h treatment. Summed up:
(§1)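 Cells were grown in RPMI or DMEM with 10% FBS, penicillin and streptomycin at 37 °C under 5% CO2. They were seeded at 1 × 10^4 cells/well and exposed 24 h later for 24 h to the test compound at different concentrations (complexes 0–100 μM). After two PBS washes, 0.5 mg mL–1 MTT was added for 3–4 h at 37 °C. Formazan was dissolved in extraction buffer and OD read at 570 nm. % survival was taken relative to untreated cells (100%) to give IC50. Ratios were BPH1/PC3 and WI-38/A549 IC50.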
On the technique in general: Formazan colour is commonly taken as a measure of viable cells.

The test system of test [2] is A549 cell line. The test is described as follows: MTT assay on A549. In kind it is cell-based. To be noted: read-out: IC50 A549, 24 h treatment. Summed up:
as §1

The subject of test [3] is WI-38 lung fibroblast cells. Nature of the test: MTT assay on WI-38. In kind it is cell-based. To be noted: read-out: IC50 WI-38, 24 h treatment. Summed up: as §1
The test system of test [4] is BPH1 cell line. Nature of the test: MTT assay on BPH1. Type of test: cell-based, human. As to conditions: read-out: IC50 BPH1, 24 h treatment. In outline:
as §1

Take `N.N.[Cl][Pt][Cl]` [cisplatin, reference compound]: the “R1 = IC50 ratio of BPH1 cells to PC3 cells” value in test [1] stood at 1.4. Moreover, the concentration for half-maximal inhibition (IC50) was found to be 5.4 ± 1.93 µM in test [1] (read-out: IC50 PC3, MTT); 60.1 ± 2.43 µM in test [2]; 66.5 ± 2.12 µM in test [3]; 8 ± 1.03 µM in test [4].

The IC50 is the concentration that inhibits the measured activity by half.
